Usually IC50 stands for the concentration that inhibits the measured activity by half. In general, Ki refers to a dissociation constant, usually derived from enzyme kinetics or from competition with a known ligand.

The test system of data set [1] is Trypanosoma cruzi. As to the kind of experiment: Inhibition of Trypanosoma cruzi Ribose 5-phosphate isomerase type B assessed as residual activity at 0.2 mM using ribose 5-phosphate as substrate relative to control. In a few lines:
(§1)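 TcRPI-B activity on R5P, measured by coupled enzyme assay (TcRPE-1 first coupling enzyme), with compound at 0.2, 0.5, 1.0 or 2.0 mM, as % of control activity. Mean of three independent determinations ± SEM.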

The test system of data set [2] is Trypanosoma cruzi. As to the kind of experiment: Inhibition of Trypanosoma cruzi Ribose 5-phosphate isomerase type B assessed as residual activity at 0.5 mM using ribose 5-phosphate as substrate relative to control. The procedure, abridged: as §1
The next data set relates to NIH3T3. Nature of the data set: Cytotoxicity against mouse NIH/3T3 cells. The data set is classed as cell-based.
Data set [3] has as its system Trypanosoma cruzi. As to the kind of experiment: Inhibition of Trypanosoma cruzi Ribose 5-phosphate isomerase type B assessed as residual activity at 2 mM using ribose 5-phosphate as substrate relative to control. In a few lines:
as §1

The test system of data set [4] is Trypanosoma cruzi. As to the kind of experiment: Inhibition of Trypanosoma cruzi RPE1 assessed as residual activity at 2 mM relative to control. In a few lines:
(§2)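 TcRPE-1 (first enzyme of the coupled RPI assay) activity measured with compound at 0.2, 0.5, 1.0 or 2.0 mM, as % of uninhibited activity. Mean of three independent determinations ± SEM.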

The subject of data set [5] is Trypanosoma cruzi. Nature of the data set: Inhibition of Trypanosoma cruzi RPE1 assessed as residual activity at 0.2 mM relative to control. In a few lines: as §2
The test system of data set [6] is Trypanosoma cruzi. As to the kind of experiment: Inhibition of Trypanosoma cruzi RPE1 assessed as residual activity at 0.5 mM relative to control. The procedure, abridged:
as §2

Data set [7] concerns Trypanosoma cruzi. Nature of the data set: Inhibition of Trypanosoma cruzi Ribose 5-phosphate isomerase type B assessed as residual activity at 1 mM using ribose 5-phosphate as substrate relative to control. In a few lines:
as §1

Data set [8] has as its system Trypanosoma cruzi. As to the kind of experiment: Inhibition of Trypanosoma cruzi RPE1 assessed as residual activity at 1 mM relative to control. In a few lines: as §2
Data set [9] has as its system Trypanosoma cruzi. As to the kind of experiment: Trypanocidal activity against Trypanosoma cruzi trypomastigotes expressing beta galactosidase infected in NIH/3T3 cells assessed as parasite growth inhibition by reporter assay. The data set is classed as functional, organism-based. As to conditions: NIH3T3. The procedure, abridged:
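Tulahuen strain expressing β-galactosidase. Trypomastigotes added to NIH-3T3 fibroblasts together with compound, up to 50 μM, covering infection and intracellular amastigote growth. β-Galactosidase activity taken as parasite viability. IC50 from dose-response fits, in triplicate. Amphotericin B positive control.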
For orientation: Reporter assays use an easily measured gene product as a stand-in for the process of interest.

Data set [10] has as its system Trypanosoma cruzi. As to the kind of experiment: Binding affinity to Trypanosoma cruzi Ribose 5-phosphate isomerase type B assessed as covalent bond formation between compound and protein Cys69 residue by trypsin digestion based LC-MS/MS analysis. In a few lines: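 TcRPI-B incubated intact with inhibitor for 30 min, then digested with trypsin to map cysteine modification.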

The nature of data set [11]: Competitive inhibition of Trypanosoma cruzi Ribose 5-phosphate isomerase type B using varying levels of ribose 5-phosphate as substrate by Dixon plot analysis. In a few lines:
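Coupled assay with TcRPE-1 as first coupling enzyme. Inhibitor at 0, 10, 20, 40, 60 and 80 μM, R5P at 0.4, 0.8 and 2 mM. Ki taken from the x-axis intersection of Dixon plots (1/V vs [inhibitor]). Inhibition type assigned from parallel [R5P]/V vs [inhibitor] lines (Cornish-Bowden). Mean of four independent experiments.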

Data set [12] concerns Trypanosoma cruzi. As to the kind of experiment: Trypanocidal activity against Trypanosoma cruzi trypomastigotes expressing beta galactosidase infected in NIH/3T3 cells assessed as parasite growth inhibition at up to 50 uM by reporter assay. The following applies: dose microM <=50.
Data set [13] is described as follows: Inhibition of Trypanosoma cruzi Ribose 5-phosphate isomerase type B expressed in Escherichia coli BL21 codon plus (DE3) using ribose 5-phosphate as substrate.
A short description of data set [14]: Competitive inhibition of recombinant poly-His-tagged Trypanosoma cruzi Ribose 5-phosphate isomerase type B expressed in Escherichia coli BL21 codon plus (DE3) using ribose 5-phosphate as substrate. The procedure, abridged:
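Coupled spectrophotometric RPI assay, with T. cruzi ribulose 5-phosphate epimerase (TcRPE-1) as the first coupling enzyme. Inhibitor was tested at 0, 10, 20, 40, 60 and 80 μM, each at R5P 0.4, 0.8 and 2 mM. Ki came from Dixon plots (1/V vs [inhibitor]), as the X-axis intersection of the three lines. Inhibition type was assigned from [R5P]/V vs [inhibitor] plots (Cornish-Bowden). Mean of four independent experiments.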

Active and inactive are the calls of the source. No cut-off for these calls is given here.

Consider `O=C(CCl)NCCOP(=O)(O)O`, for which the Activity is 107% in the data set on Trypanosoma cruzi [1]; 105% with Trypanosoma cruzi [2]; “Non-Toxic” in the data set on NIH3T3; 83.7% in the data set with Trypanosoma cruzi [3]; 82.6% in the data set with Trypanosoma cruzi [4]; 100% in the data set with Trypanosoma cruzi [5]. Besides, the Activity in the data set on Trypanosoma cruzi [6] amounted to 103%; with Trypanosoma cruzi [7] it was 98.5%; in the data set on Trypanosoma cruzi [8] it was 95.5%.
Take `C[C@@H]1[C@H](O)[C@@H](C)/C=C/C=C/C=C/C=C/C=C/C=C/C=C/[C@H](O[C@@H]2O[C@H](C)[C@@H](O)[C@H](N)[C@@H]2O)C[C@@H]2O[C@](O)(C[C@@H](O)C[C@@H](O)[C@H](O)CC[C@@H](O)C[C@@H](O)CC(=O)O[C@H]1C)C[C@H](O)[C@H]2C(=O)O` [AMPHOTERICIN B]: the IC50 with Trypanosoma cruzi [9] was determined as 0.23 µM.
As to `O=C(CI)NCCOP(=O)(O)O`, the Activity in the data set with Trypanosoma cruzi [1] is 25.2%; with Trypanosoma cruzi [2], 7.5%; in the data set with NIH3T3, “Non-Toxic”; with Trypanosoma cruzi [3] it was 0%; with Trypanosoma cruzi [4] it was 57.4%; with Trypanosoma cruzi [5] it was 89.5%. Moreover, the Activity in the data set on Trypanosoma cruzi [6] came out at 89.5%; in the data set with Trypanosoma cruzi [7] it was 1.2%; with Trypanosoma cruzi [8] it was 103%. Besides, in the data set on Trypanosoma cruzi [10], the result was Active. Further, in data set [11], the Ki worked out at 5.5 µM. Moreover, the concentration for half-maximal inhibition (IC50) with Trypanosoma cruzi [9] was 17.4 µM.
With `O=C(Cc1ccccc1)NCCOP(=O)(O)O`, the Activity in the data set on Trypanosoma cruzi [1] was 98.1%; in the data set on Trypanosoma cruzi [2], 97.4%; with NIH3T3, “Non-Toxic”; in the data set on Trypanosoma cruzi [3], 89.2%; with Trypanosoma cruzi [4] it was 85.9%; in the data set on Trypanosoma cruzi [5], 100%. For the same compound, the Activity in the data set with Trypanosoma cruzi [6] came out at 91.9%; in the data set with Trypanosoma cruzi [7] it was 95.3%; in the data set with Trypanosoma cruzi [8], 87.4%. Further, in the data set on Trypanosoma cruzi [12], the outcome was inactive.
On to `O=C(CF)NCCOP(=O)(O)O`, for which the Activity is 2040% in the data set with Trypanosoma cruzi [2]; “Non-Toxic” in the data set on NIH3T3; 83.5% in the data set on Trypanosoma cruzi [4]; 111% with Trypanosoma cruzi [5]; 103% with Trypanosoma cruzi [6]; 93.2% in the data set with Trypanosoma cruzi [8]. In the data set with Trypanosoma cruzi [12], the outcome was inactive.
`O=C[C@H](O)[C@H](O)[C@H](O)[C@H](O)COP(=O)(O)O`: in [13], the inhibitory constant (Ki) was 15000 µM.
On to `O=C(NO)[C@H](O)[C@H](O)COP(=O)(O)O`, for which the inhibitory constant (Ki) in [14] stood at 1200 µM.
As for `O=C(CBr)NCCOP(=O)(O)O`, the Activity was 78.5% in the data set with Trypanosoma cruzi [1]; 62.7% in the data set with Trypanosoma cruzi [2]; “Non-Toxic” in the data set on NIH3T3; 18.3% in the data set on Trypanosoma cruzi [3]; 65.1% with Trypanosoma cruzi [4]; 91.1% in the data set with Trypanosoma cruzi [5]. In addition, the Activity with Trypanosoma cruzi [6] was 85.8%; in the data set on Trypanosoma cruzi [7], 41.3%; in the data set on Trypanosoma cruzi [8] it was 77.3%. Further, the result in the data set on Trypanosoma cruzi [12] was inactive.

Source of the values: ChEMBL document CHEMBL4680297, “Design, synthesis, and evaluation of substrate - analogue inhibitors of Trypanosoma cruzi ribose 5-phosphate isomerase type B” (Bioorg Med Chem Lett, 2021).
